Test results published in ChEMBL document CHEMBL4513216, “Probing the Open Global Health Chemical Diversity Library for Multistage-Active Starting Points for Next-Generation Antimalarials” (ACS Infect Dis, 2020).

Test: Toxicity liver stage against HepG2, at 10uM
Assay type: cell-based
Design: test concentration 10 uM, cell line HepG2-A16-CD81EGFP
Settings: human, HepG2-A16-CD81EGFP cells; read-out: INHIBITION
Summary of the method: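 Uninfected HepG2-A16-CD81EGFP cells, 3 × 10^3 per well, 1536-well, plated on prespotted compound at 10 μM final, parasite-free screening media added to match infected plates; puromycin 10 μM positive, DMSO 0.5% negative; run in parallel with 48 h PbLuc assay at 37 °C, 5% CO2; viability by CellTiter-Glo luminescence, normalized to controls.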

Structure (SMILES)	cytotoxicity at 10 µM [%]
COc1ccc(CN2CC(O)CN(C(=O)c3ccccc3)CC2=O)cc1 (stereo unspecified)	0.331
COc1ccc(Cl)cc1C(=O)NCC1CCN(C(=O)c2ccoc2)CC1	10.1
O=S1(=O)NCC2(CCN(c3ncc(F)cn3)CC2)COc2ccccc21	4.74
CCCOc1cccc(C(=O)Oc2cc(=O)n3cccc(C)c3n2)c1	12.1
CC1CCCN(c2ncc(C(=O)NCc3ccc(F)c(Cl)c3)c(N)n2)C1 (stereo unspecified)	-2.83
CC(C)CN1CCn2c(nc3cc(C(=O)NC(C)C)ccc32)C1	0.889
Cc1nsc(C(=O)N2CCc3ccccc3C2)n1	5.86
CSc1[nH]nc(NC(=O)c2ccccc2)c1C#N	-9.59
CCc1cc(OC)c(OC)cc1C(=O)Nc1cccnc1	4.94
Cc1nn(C)c2c(N3CCSCC3)nc(C3CC3)nc12	7.29
COc1cc(NCc2ccc(Cl)cc2)c(-c2nn[nH]n2)cc1OC	10.1
O=C(NCCO)C1(CC2CC(c3ccc(F)cc3)=NO2)CCOCC1 (stereo unspecified)	-2.55
CCNC(=O)[C@@H]1CN(Cc2ccccc2)C[C@H]1C(=O)c1ccc(F)cc1	3.38
COCCC(=O)N1CCCC1c1nc(C)c2c(n1)N(C)C(=O)CC2 (stereo unspecified)	-1.04
CN1C[C@@H](C(=O)N2CCOCC2)[C@@]2(CCc3ccccc3C(=O)N2)C1	9.87
Cc1nn(C)cc1S(=O)(=O)N(C)[C@@H]1CCC[C@@H](n2ccnc2)[C@@H]1O	-2.78
Cc1cc(-c2ccc(=O)n(C3CCN(C(=O)C4CC4)CC3)n2)c(C)o1	4.79
Cc1ccc(NCC2(O)CCNCC2)cc1C	2.27
CC(C)C(NC(=O)c1ccc(N2CCOCC2)nc1)c1cccs1 (stereo unspecified)	-44
CCCNC(=O)C[S+]([O-])Cc1csc(C2CCCCC2)n1 (stereo unspecified)	-48.2
COc1ccc(N(C)C(=O)C2CN(C)CCO2)cc1Cl (stereo unspecified)	-46.4
O=C(Nc1ccc(F)cc1)N1CCC(CO)(Nc2ccccc2)CC1	2.94
O=C(NCCO)NC(c1ccccc1)c1ccc2c(c1)CCCO2 (stereo unspecified)	2.73

Structure (SMILES)	cytotoxicity at 10 µM [%]
CCC(O)CN1CCN(C(=O)c2cccc3c2OCC(=O)N3)CC1 (stereo unspecified)	-7.55
O=C(Cc1ccn[nH]1)Nc1cncc(Br)c1O	-3.93
CC(C)(C)CC(NC(=O)c1nc(=O)[nH][nH]1)c1ccc(F)cc1 (stereo unspecified)	-2.42
COc1ccc(C(=O)NS(=O)(=O)c2ccc(CNC(C)=O)s2)cc1	1.81
COCCN(C(=O)c1ccoc1C)c1ccc(C#N)cc1	-4.9
CC(C(=O)NCC(C)(C)c1ccc(Br)cc1)n1cncn1 (stereo unspecified)	1.73
COc1c(Cl)cc(C(=O)NCc2n[nH]c(C)n2)cc1Cl	1.42
COc1c(C2CCCN2Cc2nccn2C)c(C)nn1C (stereo unspecified)	3.06
CNS(=O)(=O)CC(=O)N(C1CCCC1)C1CC1	-2.78
CCC(=O)NCC(CC)Oc1cccc(F)c1 (stereo unspecified)	-44
Cc1nc(C)c(S(=O)(=O)NC(=O)c2cccs2)s1	-0.837
Clc1cccc(C(CNCc2cccnc2)N2CCOCC2)c1 (stereo unspecified)	-4.45
Cc1ccc(C(C)(O)CNC(=O)NCCc2ccc3c(c2)CCO3)o1 (stereo unspecified)	-4.53
CC(C(=O)Nc1nccs1)N(C)Cc1cccc(C#N)c1 (stereo unspecified)	1.88
CCOc1ccccc1CCC(=O)Nc1c(C)nn(C)c1C	-3.91
CC(NC(=O)CN1CCN(c2cccc(Cl)c2)CC1)c1ccco1 (stereo unspecified)	-11.1
N#Cc1cccnc1N[C@@H]1c2ccccc2C[C@@H]1O	2.28
CC(C)CC(NC(=O)C1=CCCC1)C(=O)N1CCC(CO)CC1 (stereo unspecified)	8.23
CCN(CC(=O)Nc1cc(Cl)ccc1C)C(=O)c1ccc(=O)[nH]n1	-0.898
O=C(CS(=O)(=O)Cc1nnnn1C1CC1)NCCc1ccccc1	2.92
CCN(CC)C(=O)C1CCN(C(=O)Nc2cccnc2OC)CC1	19
Cc1cc(C)c(S(=O)(=O)NCCC(=O)NCc2ccoc2)c(C)c1	4.05
COc1cc(C)nc(N2CCN(C(=O)CCc3ccco3)CC2)n1	7.92

Structure (SMILES)	cytotoxicity at 10 µM [%]
CCC(=O)N1CCN(C(=O)Nc2cccc(N3CCOCC3)c2)CC1	-3.1
CC(O)CN1CCN(C(=O)c2ccnc(N(C)C)c2)CC1 (stereo unspecified)	4.37
CC(=O)N1CCCN(C(=O)CN(C)c2ccc(Cl)cn2)CC1	-7.64
CCCN1CCN(S(=O)(=O)c2ncn(C)c2Cl)CC1	9.97
O=C(c1ccc(O)c(Cl)c1)N1CCN(c2nccs2)CC1	-10.3
CCOc1ncccc1NC(=O)c1ccc(C)s1	-3.89
CN(C)C(=O)C1CCCN1CCCNC(=O)c1cccc2[nH]ncc12 (stereo unspecified)	-1.07
CS(=O)(=O)Cc1ccc(C(=O)NCC2Cc3ccccc3O2)cc1 (stereo unspecified)	6.6
COc1ccc(Nc2ncccc2C#N)cc1N1CCCC1=O	6.86
Cc1ccc(C2CN(Cc3cnc(-c4ccccn4)s3)CCO2)o1 (stereo unspecified)	2.91
Cn1cc(N2CCCC(Oc3ccc(F)cc3Cl)C2=O)cn1 (stereo unspecified)	-3.3
NC(=O)N1CCCN(Cc2cc(F)cc(Br)c2)CC1	9.91
CC(C)n1nc2c(cc1=O)CN(CCOc1cccc(C#N)c1)CC2	13.6
O=C(O)c1csc(S(=O)(=O)N2CCCc3cccc(OC(F)F)c32)c1	-13.5
O=C(NCCCC(=O)N1CCN(CC2CC2)c2ccccc21)C1CC1	-9.59
CC(C)c1nc(/C=C/c2cnn(-c3ccccc3)c2)ncc1C(=O)O	-11.3
O=C(CN(CC(O)c1ccc(F)cc1)C1CC1)NC1CCOCC1 (stereo unspecified)	0.0428
CCS(=O)(=O)CCN(C)C(=O)NC(C)c1ccc(C)s1 (stereo unspecified)	-9.02
N#Cc1cc(S(N)(=O)=O)ccc1NC1CCc2cc(Cl)ccc21 (stereo unspecified)	29.1
CN(C)c1ncccc1CNC(=O)NCC(c1cccs1)N(C)C (stereo unspecified)	11.6
CC(C)(C)[S+]([O-])CCNC(=O)c1ccc(Cl)c2cccnc12 (stereo unspecified)	-44.5
CC(C)N(C)CC(=O)N(C)Cc1nc(C(F)(F)F)cs1	-2.96
Cc1cc(C2CCCN2C(=O)NCc2cccc(F)c2)on1 (stereo unspecified)	24.8

Structure (SMILES)	cytotoxicity at 10 µM [%]
Cc1cnn(C2CN(CC(O)c3ccc4c(c3)OCCO4)C2)c1 (stereo unspecified)	21.9
CCS(=O)(=O)N1CCc2c(COC)cncc2C1	-99
CC(=O)N1CCc2[nH]nc(C(=O)N3CC=CC3)c2C1	-108
O=C([C@H]1CCCO1)N1CCc2ncc(CN3CCOCC3)n2CC1	-72.3
CN1CCN(Cc2cnc3n2CCN(C(=O)N2CCCC2)C3)CC1	-72.3
O=C(CO)N1CCCC2(CCN(c3ccsc3)C2=O)C1 (stereo unspecified)	-66.8
COC[C@@H]1CC[C@H]2[C@H](CCN2S(=O)(=O)c2cccc(C)c2)O1	3.29
O=c1c2ccc(Cl)cc2ncn1CCCN1CCCCC1CO (stereo unspecified)	-2.4
Cc1nc[nH]c1CN1CCn2nc(CN3Cc4ccccc4C3)cc2C1	3.79
COC(C)(C)C(=O)N[C@H]1CN(c2ncccc2C(N)=O)C[C@@H]1C(C)C	6.66
CN1CC[C@H]2CN(C(=O)c3csc(Cc4ccccc4)n3)C[C@H]21	-2.45
CCN1CC(C(=O)N2CC(Oc3ccccc3Cl)C2)CC1=O (stereo unspecified)	-2.83
Cn1ncc2c(N3CCC(CCO)CC3)nc(C(C)(C)C)nc21	14.6
CC(C)Cc1ncc2c(n1)CN(c1nccc(N(C)C)n1)C2	-6.1
CC(=O)Nc1ccc(CN2CCc3[nH]cnc3C2c2ccc(C)o2)cc1 (stereo unspecified)	4.93
CC(C)N(C)S(=O)(=O)c1ccc2c(c1)CCN(C(=O)c1cccnn1)C2	-1.22
CN1CCN([C@@H]2CCN(Cc3cccc(-n4cccn4)c3)C[C@H]2O)CC1	8.42
CCn1ccnc1C1CCCN(C(=O)c2sc(C)nc2C)C1 (stereo unspecified)	1.24
Cc1cc(C)c2c(N3CCC(O)(Cn4ccnc4)CC3)ncnc2n1	-3.28
COCCOC(=O)N1CCC(c2nccn2CC2CC2)CC1	-2.08
COc1cc(C(N)=O)c(N(C)S(C)(=O)=O)cc1OC	-7.39
O=c1cc(C2CCNCC2)nc(CCCc2ccccc2)[nH]1	2.03
CC1CN(Cc2cc(C#N)ccc2F)CCN1Cc1nccn1C (stereo unspecified)	-6.33

Structure (SMILES)	cytotoxicity at 10 µM [%]
CCOc1ncccc1NC(=O)N1CCCC(CNC(N)=O)C1 (stereo unspecified)	-11.1
Cc1noc(C)c1CN(C)C(=O)NC1CCOCC1	-14.8
c1cncc(-c2noc(CN3CCc4cncnc4C3)n2)c1	-3.39
CN1CCCC1CNC(=O)CCOc1ccc(Br)cc1 (stereo unspecified)	-16.9
O=C(c1ccc2c(c1)COC2)N1CCC(Nc2ccccc2)CC1	-7.54
Clc1cc(CN2CCCC2Cn2cncn2)c2ncccc2c1 (stereo unspecified)	1.28
Clc1ccc2cccnc2c1CN1CCCC(Cn2cncn2)C1 (stereo unspecified)	8.38
CC(C)N(Cc1cccc(F)c1)Cc1nc2c(cnn2C)c(=O)[nH]1	-10.5
O=C(c1ccc2c(c1)COC2)N1CCN(CC2CC2)CC1	-7.18
N#Cc1ccc(OCCCN2CCc3cncnc3C2)cc1	-10
CC(O)CNC(=O)NCc1cccnc1OC1CCCC1 (stereo unspecified)	2.29
Cc1nn(C)c(N(C)C)c1CNCc1ccccc1Cn1cncn1	3.85
Cc1nn(C)c(C)c1CCn1cncc1-c1ccc2c(c1)CC(C)N2C (stereo unspecified)	-0.168
c1cnc(N2CCCC(NCc3cccc4c3OCCO4)C2)nc1 (stereo unspecified)	-8.18
O=C1CC2(CCN(Cc3cccnc3)C2)CN1c1ccc2c(c1)OCO2 (stereo unspecified)	-70.2
O[C@@H]1CCN(CC2CCOC2)[C@H]1Cc1cccnc1 (stereo partly specified)	-8.56
Cn1cc(N2CC3(CCN(Cc4cccnc4)CC3)OCC2=O)cn1	-79.3
CN(C)CCNCCC(Cc1ccccc1)C1CCOC(C)(C)C1 (stereo unspecified)	1.51
COc1ccc(CCNC(=O)C2CCC(Cn3cnnn3)CC2)cc1 (stereo unspecified)	10.2
